The source of these data is ChEMBL document CHEMBL1154478, “Novel imidazo[1,2-a]naphthyridinic systems (part 1): synthesis, antiproliferative and DNA-intercalating activities” (2008).

One may read the GI50 as the concentration at which growth is held to half of that of the control. Read a low GI50 as more potent growth inhibition.

Each structure is given as a SMILES string. Calls of active or inactive are those of the source. The rule behind the calls is not given here.

Assay [1] has as its system MCF7. Kind of assay: Antiproliferative activity against human MCF7 cells after 48 hrs by SRB assay. The assay is classed as functional. The note with it: MCF7, 48 h. The method, boiled down: (§1)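 Cells were grown in high-glucose DMEM with 5% defined bovine calf serum and pre-incubated 24 h at 37 °C in 5% CO2. Drugs were freshly dissolved in DMSO, diluted in medium and added in serial dilutions, with DMSO kept below 0.5%, and incubated 48 h. Cells were fixed with cold TCA (10% final, 60 min at 4 °C), stained 15 min with 0.1% SRB in 1% acetic acid, and the dye solubilized in Tris base. Absorbance was read at 585 nm and growth inhibition % calculated against a control plate fixed on the treatment day.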

In a further assay the test system is HT-1080. Kind of assay: Antiproliferative activity against human HT1080 cells after 48 hrs by SRB assay. The assay is classed as functional. The note with it: HT-1080, 48 h. The method in brief: as §1
(In general: Sulforhodamine B stains cellular protein and so reports cell mass.)

For the next assay, the system named is M21. Put plainly: Antiproliferative activity against human M21 cells after 48 hrs by SRB assay. The class given is functional. The settings on record: M21, 48 h. The method, boiled down: as §1
Another assay deals with HT-29. Kind of assay: Antiproliferative activity against human HT-29 cells after 48 hrs by SRB assay. The class given is functional. The note with it: HT-29, 48 h. The method in brief: as §1
The test system of assay [2] is MCF7. Kind of assay: Cell cycle arrest in human MCF7 cells assessed as accumulation at G2/M phase at 6.6 uM after 24 hrs by flow cytometry. The class given is functional, cell-based. The method, boiled down:
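Exponentially growing MCF-7 cells were exposed to compound or DMSO control for 4, 24 or 48 h and analysed by flow cytometry with 488 nm argon laser excitation. Cell-cycle distribution was expressed as the treated/control ratio.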
In general terms: In flow cytometry, cells or beads pass a laser one at a time.

The nature of assay [3]: Binding affinity to pGEM-9Zf(-) DNA assessed as effect on DNA migration at 40 uM by gel electrophoresis. The method, boiled down: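 Human topo1 was then added and the mix held 2 h at 37 °C in the dark. The reaction was stopped with SDS and proteinase K (1 h, 45 °C). Products were run on 1% agarose with 0.1% SDS in TBE (16 h, 1.25 V/cm), stained with ethidium bromide, and re-run 2 h at 2 V/cm. Ethidium bromide served as the intercalation reference and camptothecin as the poison control.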

As to `CCc1ccc2ccn3ccnc3c2n1`, the GI50 in the assay with MCF7 [1], in the assay on HT-1080, with M21 and with HT-29 was greater than 100 µM in each case.

With `O=C1CCCc2nc3c(ccn4ccnc34)cc21`, the GI50 with MCF7 [1], in the assay with HT-1080, in the assay with M21 and in the assay on HT-29 was greater than 100 µM in each case.

As for `Cc1ccc2c(ccc3nccn32)n1`, the GI50 in the assay with MCF7 [1], in the assay with HT-1080, with M21 and in the assay on HT-29 was greater than 100 µM in each case.

Regarding `O=C1CCCc2nc3ccc4nccn4c3cc21`, the GI50 in the assay on MCF7 [1], with HT-1080, in the assay on M21 and in the assay with HT-29 was greater than 100 µM throughout.

As to `c1ccc2c(c1)CCc1nc3c(ccn4ccnc34)cc1-2`, the GI50 in the assay on MCF7 [1] is 46.5 µM; in the assay with HT-1080, 41.4 µM; with M21 it was 64.8 µM; in the assay on HT-29, 49.2 µM.

Take `CCOC(=O)C1CCc2nc3c(ccn4ccnc34)cc2C1` (stereo not drawn): the GI50 is 57.7 µM in the assay on MCF7 [1], 64.9 µM in the assay on HT-1080, 80.3 µM with M21 and 79.6 µM with HT-29.

As to `CCOC(=O)C1CCc2nc3ccc4nccn4c3cc2C1` (stereo not drawn), the GI50 in the assay with MCF7 [1], in the assay on HT-1080, in the assay on M21 and in the assay with HT-29 was greater than 100 µM throughout.

Turning to `c1ccc2cc3nc4c(ccn5ccnc45)cc3cc2c1`, the GI50 with MCF7 [1] was determined as 21.5 µM; in the assay on HT-1080, 20.7 µM; in the assay on M21, 25.2 µM; in the assay with HT-29, 18.3 µM.

Take `c1cn2c(ccc3nc4c(cc32)CCCC4)n1`: the GI50 with MCF7 [1], in the assay on HT-1080, with M21 and with HT-29 was greater than 100 µM each time.

Take `c1ccc2c(c1)CCc1cc3ccn4ccnc4c3nc1-2`: the GI50 in the assay with MCF7 [1] came to 6.6 µM; with HT-1080, 13.4 µM; in the assay on M21, 8.1 µM; in the assay on HT-29, 7.2 µM. Besides, the outcome (in the assay with MCF7 [2]; in assay [3]) was Active.

For the molecule `Cc1ccc2ccn3ccnc3c2n1`, the GI50 in the assay with MCF7 [1], with HT-1080, with M21 and in the assay on HT-29 was greater than 100 µM each time.

On to `c1ccc2c(c1)CCc1cc3c(ccc4nccn43)nc1-2`, for which the GI50 is 20.9 µM in the assay on MCF7 [1], 32.7 µM in the assay on HT-1080, 52 µM in the assay on M21 and 27.8 µM in the assay with HT-29.

In the case of `Cc1cc2c(ccc3nccn32)nc1C`, the GI50 with MCF7 [1], with HT-1080, in the assay on M21 and in the assay with HT-29 was greater than 100 µM throughout.

Consider `Cc1cc2ccn3ccnc3c2nc1C`, for which the GI50 with MCF7 [1], in the assay on HT-1080, with M21 and in the assay on HT-29 was greater than 100 µM each time.

For the molecule `c1cn2ccc3cc4c(nc3c2n1)CCCC4`, the GI50 in the assay with MCF7 [1], in the assay on HT-1080, in the assay with M21 and in the assay on HT-29 was greater than 100 µM throughout.

`CCc1ccc2c(ccc3nccn32)n1`: the GI50 with MCF7 [1], with HT-1080, in the assay with M21 and in the assay on HT-29 was greater than 100 µM each time.

Regarding `COc1cc(NS(C)(=O)=O)ccc1Nc1c2ccccc2nc2ccccc12` [AMSACRINE], the GI50 with MCF7 [1] worked out at 5.6 µM; with HT-1080 it was 1.6 µM; in the assay with M21 it was 49.6 µM; in the assay on HT-29, 16.8 µM.

As to `c1ccc(-c2ccc3ccn4ccnc4c3n2)cc1`, the GI50 was 60.5 µM in the assay on MCF7 [1], 57.7 µM with HT-1080, 56.5 µM with M21 and 48.4 µM with HT-29.

With `c1ccc(-c2ccc3c(ccc4nccn43)n2)cc1`, the GI50 in the assay on MCF7 [1] is 51.8 µM; with HT-1080, 43.3 µM; with M21, 70.1 µM; in the assay with HT-29, 55.8 µM.
